From ChEMBL document CHEMBL1124208, “Retro-inverso concept applied to the complete inhibitors of enkephalin-degrading enzymes” (J Med Chem, 1988)

Tests used:
[1] = Inhibition of [3H]Leu-enkephalin binding to aminopeptidase; design: species or system Sus scrofa
Method in brief: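 Uses commercial purified pig kidney aminopeptidase N without further purification. Enzyme preincubated 15 min at 25 °C with inhibitor in 50 mM Tris-HCl pH 7.0. [3H]Leu-enkephalin then added at 10 nM final (Km 50 μM) and the reaction stopped with HCl. IC50 by log probit analysis of five inhibitor concentrations, mean ± SEM of four independent experiments.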

[2] = Inhibition of [3H]Leu-enkephalin binding to Dipeptidyl aminopeptidase (DAP); design: species or system Rattus norvegicus
Method in brief: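 Membrane-bound DAP partially purified from rat brain. […] IC50 by log probit analysis of five inhibitor concentrations, mean ± SEM of four independent experiments.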

Neprilysin = molecular target: T1, Neprilysin (Oryctolagus cuniculus, UniProt P08049); experiment: Inhibition of [3H]Ala2-Leu-enkephalin binding to Neutral endopeptidase (NEP)
T1 sequence (P08049 whole entry): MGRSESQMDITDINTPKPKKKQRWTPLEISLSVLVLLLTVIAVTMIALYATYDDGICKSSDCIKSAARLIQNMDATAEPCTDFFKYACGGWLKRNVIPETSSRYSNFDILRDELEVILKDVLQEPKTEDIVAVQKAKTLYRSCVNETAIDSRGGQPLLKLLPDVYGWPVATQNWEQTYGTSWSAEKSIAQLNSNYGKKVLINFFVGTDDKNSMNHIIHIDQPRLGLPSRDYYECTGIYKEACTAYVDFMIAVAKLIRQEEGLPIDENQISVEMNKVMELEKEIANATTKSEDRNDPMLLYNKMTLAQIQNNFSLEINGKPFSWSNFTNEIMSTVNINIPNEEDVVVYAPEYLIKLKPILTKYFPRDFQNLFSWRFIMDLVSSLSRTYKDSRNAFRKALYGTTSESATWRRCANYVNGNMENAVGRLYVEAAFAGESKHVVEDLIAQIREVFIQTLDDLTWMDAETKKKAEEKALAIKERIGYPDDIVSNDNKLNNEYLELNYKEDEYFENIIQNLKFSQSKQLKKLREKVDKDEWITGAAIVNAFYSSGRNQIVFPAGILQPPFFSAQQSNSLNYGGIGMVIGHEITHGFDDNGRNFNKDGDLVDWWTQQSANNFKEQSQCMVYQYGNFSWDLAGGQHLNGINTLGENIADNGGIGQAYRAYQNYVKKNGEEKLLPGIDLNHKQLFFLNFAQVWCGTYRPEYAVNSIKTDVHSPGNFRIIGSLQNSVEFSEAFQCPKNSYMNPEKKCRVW
Method in brief: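 NEP purified to homogeneity from rabbit kidney (single 94 kD band on SDS-PAGE), 1 pmol/100 μL final. Enzyme preincubated 15 min at 25 °C with or without increasing inhibitor in 50 mM Tris-HCl pH 7.0. [3H]D-Ala2-Leu-enkephalin then added at 20 nM final and the reaction stopped after 30 min with HCl. IC50 from log probit analysis of five inhibitor concentrations, mean ± SEM of four independent experiments.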

| SMILES | IC50 [1] | IC50 [2] | IC50 (Neprilysin) |
| --- | --- | --- | --- |
| O=C(O)CC(=O)N[C@H](CC(=O)NO)Cc1ccccc1 | 150 µM | 0.45 µM | 0.0025 µM |
| CN(O)C(=O)[C@@H](Cc1ccccc1)NC(=O)CC(=O)O |  |  | 6.07 µM |
| CN(O)C(=O)C[C@@H](Cc1ccccc1)NC(=O)CC(=O)O | > 100 µM |  | 1.73 µM |
| O=C(CC(Cc1ccccc1)NC(=O)C(Cc1ccccc1)C(=O)O)NO (stereo unspecified) | 6.2 µM | 0.0325 µM | 0.0037 µM |
| O=C(O)CNC(=O)C(CC(=O)NO)Cc1ccccc1 (racemic) | 2 µM | 0.021 µM |  |
| O=C(O)CNC(=O)C(Cc1ccccc1)C(=O)NO (racemic) | 100 µM | 35 µM |  |
| C[C@H](NC(=O)[C@@H](CC(=O)NO)Cc1ccccc1)C(=O)O (racemic) [KELATORPHAN] | 0.38 µM | 0.0009 µM | 0.0017 µM |
| CC(C(=O)O)C(=O)NC(Cc1ccccc1)C(=O)NO (stereo in doubt; 8) | 6.1 µM | 2.7 µM | 0.945 µM |
| CC(C(=O)O)C(=O)NC(Cc1ccccc1)C(=O)NO (stereo in doubt; 9) | ~100 µM | 0.071 µM | 0.32 µM |

Other lines, results leading:

| IC50 [1] | IC50 [2] | IC50 (Neprilysin) | SMILES |
| --- | --- | --- | --- |
| ~20 µM | ~32 µM | 3.35 µM | O=C(O)CC(=O)N[C@H](Cc1ccccc1)C(=O)NO |
| 2 µM | 0.14 µM | 0.0005 µM | O=C(O)CC(=O)N[C@@H](CC(=O)NO)Cc1ccccc1 |
| 400 µM | 2 µM | 2.5 µM | O=C(O)CC(=O)N[C@@H](Cc1ccccc1)C(=O)NO |
| 8.6 µM | 0.0175 µM | 0.0016 µM | CC(C(=O)O)C(=O)NC(CC(=O)NO)Cc1ccccc1 (stereo unspecified) |
| 0.13 µM |  | 0.0025 µM | O=C(CC(Cc1ccccc1)C(=O)NC(Cc1ccccc1)C(=O)O)NO (racemic) |
